Our source for the inhibition values is ChEMBL document CHEMBL5696442, “Discovery of type II inhibitors of TGFβ-activated kinase 1 (TAK1) and mitogen-activated protein kinase kinase kinase kinase 2 (MAP4K2)” (J Med Chem, 2015).

Assay [1] deals with Mitogen-activated protein kinase 8 (Homo sapiens, UniProt P45983). Nature of the assay: Inhibition of JNK1 Lys2 labeling site in human Huh-7 cell lysate at 1 uM by KiNativ Profiling analysis relative to control. It counts as subcellular.
The target of assay [2] is T1, Mitogen-activated protein kinase kinase kinase 7 (Homo sapiens) (UniProt O43318).
T1 sequence (whole entry): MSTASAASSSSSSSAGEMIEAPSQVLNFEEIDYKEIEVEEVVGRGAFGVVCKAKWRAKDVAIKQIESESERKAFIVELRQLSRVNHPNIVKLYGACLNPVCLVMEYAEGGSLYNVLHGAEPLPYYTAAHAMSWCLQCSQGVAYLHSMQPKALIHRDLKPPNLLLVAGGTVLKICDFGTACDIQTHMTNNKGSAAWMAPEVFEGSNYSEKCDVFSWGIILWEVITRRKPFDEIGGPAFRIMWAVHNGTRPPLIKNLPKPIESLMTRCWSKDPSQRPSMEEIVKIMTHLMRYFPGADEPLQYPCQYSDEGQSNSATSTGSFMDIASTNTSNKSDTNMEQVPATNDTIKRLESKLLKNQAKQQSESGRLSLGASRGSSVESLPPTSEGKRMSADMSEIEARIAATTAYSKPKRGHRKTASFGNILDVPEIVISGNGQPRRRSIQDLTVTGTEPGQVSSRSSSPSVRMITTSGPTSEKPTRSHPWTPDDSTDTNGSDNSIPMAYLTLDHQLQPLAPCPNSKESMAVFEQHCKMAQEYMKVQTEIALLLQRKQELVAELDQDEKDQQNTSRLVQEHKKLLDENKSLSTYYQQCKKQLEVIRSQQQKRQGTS
Nature of the assay: Inhibition of TAK1 Lys2 labeling site in human A-375 cells at 0.05 uM by KiNativ Profiling analysis relative to control. It counts as cell-based.

Assay [3] concerns the target T2, Serine/threonine-protein kinase Nek9 (Homo sapiens) (UniProt Q8TD19).
T2 sequence (whole entry): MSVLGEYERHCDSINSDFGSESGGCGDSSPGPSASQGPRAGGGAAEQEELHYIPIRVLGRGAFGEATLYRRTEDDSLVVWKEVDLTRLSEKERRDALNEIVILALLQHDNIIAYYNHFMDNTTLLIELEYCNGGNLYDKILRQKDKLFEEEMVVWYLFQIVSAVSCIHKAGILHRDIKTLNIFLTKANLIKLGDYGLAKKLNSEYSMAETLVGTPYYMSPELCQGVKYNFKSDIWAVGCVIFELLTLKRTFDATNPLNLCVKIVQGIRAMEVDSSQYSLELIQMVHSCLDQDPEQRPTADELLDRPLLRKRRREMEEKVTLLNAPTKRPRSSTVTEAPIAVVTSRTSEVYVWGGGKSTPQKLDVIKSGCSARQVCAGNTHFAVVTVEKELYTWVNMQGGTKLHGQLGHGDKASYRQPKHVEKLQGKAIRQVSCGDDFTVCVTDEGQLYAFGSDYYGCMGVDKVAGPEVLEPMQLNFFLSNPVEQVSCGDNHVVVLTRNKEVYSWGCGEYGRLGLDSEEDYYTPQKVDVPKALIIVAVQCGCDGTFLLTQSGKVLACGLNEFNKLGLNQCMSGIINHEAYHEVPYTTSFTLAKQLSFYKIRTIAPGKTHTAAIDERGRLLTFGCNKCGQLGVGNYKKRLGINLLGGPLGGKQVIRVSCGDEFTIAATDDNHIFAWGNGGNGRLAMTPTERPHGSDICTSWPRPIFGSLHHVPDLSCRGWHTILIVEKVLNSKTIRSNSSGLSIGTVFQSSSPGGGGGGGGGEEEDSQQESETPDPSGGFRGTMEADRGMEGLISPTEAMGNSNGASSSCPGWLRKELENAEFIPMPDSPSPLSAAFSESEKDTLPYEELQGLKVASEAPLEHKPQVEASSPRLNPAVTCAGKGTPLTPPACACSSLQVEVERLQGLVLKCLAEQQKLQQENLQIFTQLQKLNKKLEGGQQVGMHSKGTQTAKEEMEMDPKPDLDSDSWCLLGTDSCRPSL
Nature of the assay: Inhibition of NEK9 Lys1 labeling site harbouring TEDDSLVVWKEVDLTR in human A-375 cells at 5 uM by KiNativ Profiling analysis relative to control. It counts as cell-based.

In assay [4] the target is T3, Serine/threonine-protein kinase TBK1 (Homo sapiens) (UniProt Q9UHD2).
T3 sequence (whole entry): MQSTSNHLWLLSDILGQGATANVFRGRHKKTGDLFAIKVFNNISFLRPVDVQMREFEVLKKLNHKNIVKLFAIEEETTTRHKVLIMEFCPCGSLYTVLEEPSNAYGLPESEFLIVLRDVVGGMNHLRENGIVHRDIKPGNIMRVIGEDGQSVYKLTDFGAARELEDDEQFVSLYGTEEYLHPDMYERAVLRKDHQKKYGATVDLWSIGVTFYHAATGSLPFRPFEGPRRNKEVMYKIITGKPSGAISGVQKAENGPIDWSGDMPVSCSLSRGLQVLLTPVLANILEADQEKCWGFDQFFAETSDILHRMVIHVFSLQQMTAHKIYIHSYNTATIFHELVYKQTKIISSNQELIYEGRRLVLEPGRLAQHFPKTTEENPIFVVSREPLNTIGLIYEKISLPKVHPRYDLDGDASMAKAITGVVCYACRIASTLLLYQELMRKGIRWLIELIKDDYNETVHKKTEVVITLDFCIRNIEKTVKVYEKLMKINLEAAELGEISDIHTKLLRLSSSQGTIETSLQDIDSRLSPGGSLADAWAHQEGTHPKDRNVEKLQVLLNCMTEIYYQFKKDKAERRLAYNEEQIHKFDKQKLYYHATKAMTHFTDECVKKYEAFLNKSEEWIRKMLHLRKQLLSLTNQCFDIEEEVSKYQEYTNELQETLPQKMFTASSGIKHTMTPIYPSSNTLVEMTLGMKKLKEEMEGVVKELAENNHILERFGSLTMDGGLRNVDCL
In words: Inhibition of TBK1 Lys2 labeling site in human A-375 cells at 0.5 uM by KiNativ Profiling analysis relative to control. Type of assay: cell-based.

Assay [5] deals with RAC-beta serine/threonine-protein kinase (Homo sapiens) (UniProt P31751). Nature of the assay: Inhibition of AKT2 ATP Loop labeling site in human A-375 cells at 0.5 uM by KiNativ Profiling analysis relative to control. It counts as cell-based. An outline of the steps:
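Live A375 melanoma cells were treated with compound at 5 or 0.5 μM, then lysed. The lysates were labeled with a lysine-reactive ATP or ADP-biotin probe. Kinase protection from probe labeling was measured by KiNativ.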

RAC-beta serine/threonine-protein kinase (Homo sapiens), sequence (P31751 whole entry): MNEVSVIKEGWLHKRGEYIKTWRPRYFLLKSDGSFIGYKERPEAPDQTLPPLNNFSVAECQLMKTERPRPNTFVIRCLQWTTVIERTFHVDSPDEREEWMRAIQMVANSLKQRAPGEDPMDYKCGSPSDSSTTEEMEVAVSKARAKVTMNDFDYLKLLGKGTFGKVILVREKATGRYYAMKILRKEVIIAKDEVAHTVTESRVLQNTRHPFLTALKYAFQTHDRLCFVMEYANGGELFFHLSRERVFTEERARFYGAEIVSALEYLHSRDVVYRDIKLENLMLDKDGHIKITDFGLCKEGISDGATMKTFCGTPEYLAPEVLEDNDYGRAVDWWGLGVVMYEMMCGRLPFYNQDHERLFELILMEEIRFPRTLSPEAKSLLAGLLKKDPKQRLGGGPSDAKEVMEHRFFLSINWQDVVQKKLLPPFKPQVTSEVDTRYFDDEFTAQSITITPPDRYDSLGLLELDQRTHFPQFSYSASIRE
Mitogen-activated protein kinase 8, sequence (P45983 whole entry): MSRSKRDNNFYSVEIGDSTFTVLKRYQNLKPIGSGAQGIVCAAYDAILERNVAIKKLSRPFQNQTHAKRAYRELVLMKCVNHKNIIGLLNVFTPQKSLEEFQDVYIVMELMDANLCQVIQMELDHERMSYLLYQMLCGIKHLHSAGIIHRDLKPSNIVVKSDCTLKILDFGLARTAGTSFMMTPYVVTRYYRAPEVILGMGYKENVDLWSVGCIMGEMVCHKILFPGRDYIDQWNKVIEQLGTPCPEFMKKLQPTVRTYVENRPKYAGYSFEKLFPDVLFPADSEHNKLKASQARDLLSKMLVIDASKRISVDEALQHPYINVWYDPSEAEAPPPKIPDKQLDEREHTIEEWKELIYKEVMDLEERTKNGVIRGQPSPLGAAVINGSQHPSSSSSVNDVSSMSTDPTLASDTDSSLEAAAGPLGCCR

Turning to `CNc1cc(Oc2cc(C(=O)Nc3cc(N4CCN(C)CC4)cc(C(F)(F)F)c3)ccc2C)ncn1`, the inhibition in assay [1] turned out to be 7%.

Regarding `CCN1CCN(Cc2ccc(NC(=O)c3ccc(C)c(/C=C/c4cnc5[nH]ccc5c4OC)c3)cc2C(F)(F)F)CC1`, the inhibition was determined as 71.8% in assay [2], 0.1% in assay [3], 16.9% in assay [4] and 25.1% in assay [5].

With `CNc1cc(Oc2cc(C(=O)Nc3cc(-n4cnc(C)c4)cc(C(F)(F)F)c3)ccc2C)ncn1`, the inhibition in assay [1] was found to be 18.4%.

For the compound `CCN1CCN(Cc2ccc(NC(=O)c3ccc(C)c(Oc4ccnc5[nH]ccc45)c3)cc2C(F)(F)F)CC1`, the inhibition in assay [2] is 88.7%; in assay [3], -1.2%; in assay [4], 35.7%; in assay [5] it was -1.8%.

The term inhibition denotes the relative decrease from the control value, in per cent.
